Data from paper PMC4582152 (International Journal of Biological Sciences, 2015).

How the values were obtained:
DhelOBP21-I84N mutant = test: Competitive fluorescence binding assay with 1-NPN as probe, mutant I84N; set-up: species or system Dastarcus helophoroides
In short: (§1)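 Competitive displacement at pH 7.4 or pH 5.0: 2 μM recombinant protein with a standard concentration of 1-NPN, titrated with aliquots of odorant volatiles (stocks in methanol). Fluorescence is read as for the 1-NPN titration. IC50 is the competitor concentration that halves the initial fluorescence. Ki = IC50/(1+[1-NPN]/K1-NPN), using the Scatchard Kd. Three independent measurements; reported as 1/Ki*1000.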

DhelOBP21-T119N mutant = test: Competitive fluorescence binding assay with 1-NPN as probe, mutant T119N; set-up: species or system Dastarcus helophoroides; conditions: for Binding ability of mutant T119N compared with DhelOBP-WT: pH 7.4; for Binding affinity of mutant T119N compared with DhelOBP-WT: pH 5.0
In short: as §1

| SMILES | Binding affinity of mutant I84N compared with DhelOBP-WT (DhelOBP21-I84N mutant; pH 5.0) | Binding ability of mutant T119N compared with DhelOBP-WT (DhelOBP21-T119N mutant) | Binding affinity of mutant T119N compared with DhelOBP-WT (DhelOBP21-T119N mutant) | Binding affinity of mutant I84N compared with DhelOBP-WT (DhelOBP21-I84N mutant; pH 7.4) |
| --- | --- | --- | --- | --- |
| Cc1cc(C(C)(C)C)c(O)c(C(C)(C)C)c1 [Butylated hydroxytoluene, butylated hydroxytoluene] | relatively higher affinities | greater binding ability |  |  |
| CC12CCC(CC1=O)C2(C)C (stereo not shown) [Camphor, camphor] | did not show any apparent difference |  | did not show any apparent difference |  |

Next, values leading:

| Binding affinity of mutant I84N compared with DhelOBP-WT (DhelOBP21-I84N mutant; pH 5.0) | Binding ability of mutant T119N compared with DhelOBP-WT (DhelOBP21-T119N mutant) | Binding affinity of mutant T119N compared with DhelOBP-WT (DhelOBP21-T119N mutant) | Binding affinity of mutant I84N compared with DhelOBP-WT (DhelOBP21-I84N mutant; pH 7.4) | SMILES |
| --- | --- | --- | --- | --- |
| did not show any apparent difference | declined significantly | did not show any apparent difference |  | C=C1C2CCC(C2)C1(C)C (stereo not shown) [Camphene, camphene] |
|  | declined significantly |  |  | C=CC(=C)CCC=C(C)C [Myrcene, myrcene] |
|  |  | relatively higher affinity | better than with DhelOBP-WT | CC1=CCC(=C(C)C)CC1 [Terpinolene] |
